Measured values taken from ChEMBL document CHEMBL1127497, “Studies on antiulcer drugs. 7. 2-Guanidino-4-pyridylthiazoles as histamine H2-receptor antagonists with potent gastroprotective effects against nonsteroidal antiinflammatory drug-induced injury” (J Med Chem, 1994).

Tests used:
Rattus norvegicus [1] = assay: Inhibition of aspirin induced gastric lesions in rats after peroral dose of 32 mg/kg; type: functional; conditions: Stomach, route oral
In short: (§1)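 Male SD rats (~200 g), fasted 24 h. Test compound given orally in 0.1% MC, then aspirin 200 mg/kg in 0.2 N HCl/0.1% MC (10 mL/kg) orally 30 min later. Rats killed 1 h after aspirin. Ulcer index is the summed lesion length (mm); % inhibition is relative to controls. Seven rats per group for screening; ED50 by probit from three doses, ten rats per dose.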

Rattus norvegicus [2] = assay: Inhibition of histamine stimulated gastric acid secretion in lumen perfused anaesthetized rats after 1 mg/kg intravenous dose; type: functional; conditions: Stomach
In short: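 Male SD rats (~250 g), fasted 24 h, urethane 1.25 g/kg ip. Stomach lumen perfused with saline; perfusate titrated with 25 mM NaOH. Histamine infused iv at 3 mg/kg/h. At plateau, compound given iv at 1 mg/kg. Result expressed as maximal inhibition of acid output; n = 2.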

[3] = target: Histamine H2 receptor (Cavia porcellus) (UniProt P47747); assay: H2 receptor antagonistic activity against histamine stimulated chronotropic response in isolated guinea pig right atrium at 1x10E-6 g/mL.; type: functional, tissue-based; conditions: Cardiac atrium
Histamine H2 receptor (Cavia porcellus), sequence (P47747 whole entry): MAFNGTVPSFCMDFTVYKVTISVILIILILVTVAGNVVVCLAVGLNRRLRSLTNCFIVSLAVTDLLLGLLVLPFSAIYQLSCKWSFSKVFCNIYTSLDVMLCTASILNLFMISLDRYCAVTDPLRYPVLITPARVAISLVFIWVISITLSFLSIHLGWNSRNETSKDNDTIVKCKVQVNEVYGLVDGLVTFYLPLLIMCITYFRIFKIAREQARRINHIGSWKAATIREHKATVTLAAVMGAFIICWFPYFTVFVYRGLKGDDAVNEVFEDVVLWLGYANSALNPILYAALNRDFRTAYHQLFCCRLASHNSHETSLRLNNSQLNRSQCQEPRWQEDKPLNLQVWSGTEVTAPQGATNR
In short: (§2)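 Guinea pig atrial strip under 0.3–0.6 g tension in Tyrode solution, 30 °C, gassed with 95% O2-5% CO2. Beating rate recorded. Histamine HCl 1 × 10-6 g/mL given; after washout, test compound added (single-concentration screen 1 × 10-6 g/mL) and histamine response compared before and 30 min after dosing. IC50 from three doses by probit analysis, three atria per dose.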

Canis familiaris [4] = assay: Evaluated against tetragastrin stimulated gastric acid secretion in conscious Hiedenhain-pouch dogs at a dose of 0.32 mg/kg, po; type: functional; conditions: Canis lupus familiaris, Stomach
In short: (§3)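 Beagle Heidenhain-pouch dogs, 8–13 kg, oral dosing. Acid concentration titrated to pH 7 with 0.1 N NaOH; total acid output is volume × concentration. Change is relative to predosing output. ED50 by probit from three or four doses, three or four dogs per dose.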

Rattus norvegicus [5] = assay: Effect on gastric mucosal blood flow 15 minutes before dosing of HCl and aspirin after drug dosing at 10 mg/kg intragastrically; type: functional, Gastric mucosa; conditions: route intragastric
In short: (§4)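 Male rats, five per group, test drug suspended in 0.1% MC given intragastrically. Aspirin 200 mg/kg in 0.2 N HCl/0.1% MC (0.2 mL) given ig 15 min later. […] Reported as mean ± SEM and % of initial.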

Rattus norvegicus [6] = assay: Effect on gastric mucosal blood flow at basal value which is 15 minutes before dosing of drugs at 10 mg/kg intragastrically; type: functional, Gastric mucosa; conditions: route intragastric; in short: as §4
Rattus norvegicus [7] = assay: Effective dose against aspirin induced gastric lesions in rats after peroral administration; type: functional; conditions: Stomach, po; in short: as §1
Rattus norvegicus [8] = assay: Effective dose against indomethacin induced gastric lesions in rats after peroral administration; type: functional; conditions: Stomach, po
In short: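 Male SD rats (~200 g), fasted 24 h, dosed orally with test compound in 0.1% MC, ten per group. Indomethacin 5 mg/kg in 0.1% MC given orally 30 min later, then 0.35 N HCl (5 mL/kg) orally after 1 h. Killed 1 h after that. Ulcer index is the summed lesion length. ED50 by probit from three doses.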

Rattus norvegicus [9] = assay: Effect on gastric mucosal blood flow at basal value which is 15 minutes before dosing of drugs at 32 mg/kg intragastrically; type: functional, Gastric mucosa; conditions: route intragastric; in short: as §4
Rattus norvegicus [10] = assay: Effect on gastric mucosal blood flow 60 minutes after administration of HCl and aspirin after drug dosing at 10 mg/kg intragastrically; type: functional, Gastric mucosa; conditions: route intragastric; in short: as §4
Rattus norvegicus [11] = assay: Effect on gastric mucosal blood flow 60 minutes after administration of HCl and aspirin after drug dosing at 32 mg/kg intragastrically; type: functional, Gastric mucosa; conditions: route intragastric; in short: as §4
Rattus norvegicus [12] = assay: Effect on gastric mucosal blood flow 15 minutes before dosing of HCl and aspirin after drug dosing at 32 mg/kg intragastrically; type: functional, Gastric mucosa; conditions: route intragastric; in short: as §4
Rattus norvegicus [13] = assay: Effect on gastric mucosal blood flow 30 minutes after administration of HCl and aspirin after drug dosing at 10 mg/kg intragastrically; type: functional, Gastric mucosa; conditions: route intragastric; in short: as §4
Rattus norvegicus [14] = assay: Effect on gastric mucosal blood flow 30 minutes after administration of HCl and aspirin after drug dosing at 32 mg/kg intragastrically; type: functional, Gastric mucosa; conditions: route intragastric; in short: as §4
Rattus norvegicus [15] = assay: Evaluated for inhibition of basal gastric acid secretion in pyolus-ligated rats after intraduodenal administration; conditions: Stomach, id
Canis familiaris [16] = assay: Effective dose against tetragastrin stimulated gastric acid secretion in conscious Hiedenhain-pouch dogs after peroral administration; type: functional; conditions: Canis lupus familiaris, Stomach, po; in short: as §3
Histamine H2 receptor = Histamine H2 receptor (Cavia porcellus, UniProt P47747); assay: Compound was tested for H2 receptor antagonistic activity against histamine stimulated chronotropic response in isolated guinea pig right atrium; type: functional, tissue-based, Cardiac atrium; in short: as §2
Histamine H2 receptor, sequence (P47747 whole entry): as above

SMILES	inhibition in vivo at 32 mg/kg (Rattus norvegicus [1])	inhibition in vivo at 1 mg/kg (Rattus norvegicus [2])	inhibition [3]	other results
CC(=O)NCc1cc(-c2csc(N=C(N)N)n2)ccn1	42%	40%	–	–
N=C(N)Nc1nc(-c2cccc(CNC(N)=O)n2)cs1	34%	98%	100%	inhibition in vivo at 0.32 mg/kg (Canis familiaris [4]): 78%
C/N=C(/NCc1cccc(-c2csc(N=C(N)N)n2)n1)NS(C)(=O)=O	10%	24%	29%	–
CCCNC(=O)NCc1cccc(-c2csc(N=C(N)N)n2)n1	42%	90%	82%	–
N=C(N)Nc1nc(-c2cccc(CNC(=O)C3CCC3)n2)cs1	82%	61%	2%	–
NC(N)=Nc1nc(CSCC/C(N)=N/S(N)(=O)=O)cs1 [FAMOTIDINE]	22%	96%	87%	Flow rate (Rattus norvegicus [5]): 73 ml min-1 100g-1; Flow rate (Rattus norvegicus [6]): 68.6 ml min-1 100g-1; ED50 (Rattus norvegicus [7]): > 100 mg/kg; ED50 (Rattus norvegicus [8]): > 100 mg/kg; Flow rate (Rattus norvegicus [9]): 58.4 ml min-1 100g-1; Flow rate (Rattus norvegicus [10]): 50.5 ml min-1 100g-1; Flow rate (Rattus norvegicus [11]): 43.4 ml min-1 100g-1; Flow rate (Rattus norvegicus [12]): 60.5 ml min-1 100g-1; inhibition in vivo at 0.32 mg/kg (Canis familiaris [4]): 96%; Flow rate (Rattus norvegicus [13]): 62.5 ml min-1 100g-1; Flow rate (Rattus norvegicus [14]): 46.9 ml min-1 100g-1; ED50 (Rattus norvegicus [15]): 3.5 mg/kg; ED50 (Canis familiaris [16]): 0.042 mg/kg
N=C(N)Nc1nc(-c2cccc(CNC(=O)C3CCCCCC3)n2)cs1	93%	43%	13%	inhibition in vivo at 0.32 mg/kg (Canis familiaris [4]): 67%
N=C(N)Nc1nc(-c2cccc(CNC=O)n2)cs1	57%	83%	46%	–
NC(N)=Nc1nc(CSCCC(N)=NS(N)(=O)=O)cs1 [FAMOTIDINE]	–	–	–	IC50 (Histamine H2 receptor): 300 nM
CC(C)C(=O)NCc1cccc(-c2csc(N=C(N)N)n2)n1	65%	21%	62%	–
CCCC(=O)NCc1cccc(-c2csc(N=C(N)N)n2)n1	56%	71%	25%	–
N=C(N)Nc1nc(-c2cccc(CNC(=O)c3ccco3)n2)cs1	69%	34%	13%	–
CSCC(=O)NCc1cccc(-c2csc(N=C(N)N)n2)n1	80%	4%	37%	–
C/N=C(\NC#N)NCc1cccc(-c2csc(N=C(N)N)n2)n1	37%	15%	43%	–
N=C(N)Nc1nc(-c2cccc(CC(=N)NS(N)(=O)=O)n2)cs1	16%	42%	–	–
CC(=O)NCc1cccc(-c2csc(N=C(N)N)n2)n1.Cl	68%	82%	66%	Flow rate (Rattus norvegicus [5]): 70.2 ml min-1 100g-1; Flow rate (Rattus norvegicus [6]): 70.4 ml min-1 100g-1; ED50 (Rattus norvegicus [7]): 13.3 mg/kg; ED50 (Rattus norvegicus [8]): 6.5 mg/kg; Flow rate (Rattus norvegicus [9]): 58.9 ml min-1 100g-1; Flow rate (Rattus norvegicus [10]): 61 ml min-1 100g-1; Flow rate (Rattus norvegicus [11]): 60.4 ml min-1 100g-1; Flow rate (Rattus norvegicus [12]): 65.3 ml min-1 100g-1; inhibition in vivo at 0.32 mg/kg (Canis familiaris [4]): 95%; Flow rate (Rattus norvegicus [13]): 67.9 ml min-1 100g-1; Flow rate (Rattus norvegicus [14]): 63.1 ml min-1 100g-1; ED50 (Rattus norvegicus [15]): 12.6 mg/kg; IC50 (Histamine H2 receptor): 1300 nM; ED50 (Canis familiaris [16]): 0.063 mg/kg
N=C(N)Nc1nc(-c2cccc(CNC(=O)C(F)(F)F)n2)cs1	43%	43%	72%	–
N=C(N)Nc1nc(-c2cccc(CNC(=O)C3CCCC3)n2)cs1	92%	67%	32%	inhibition in vivo at 0.32 mg/kg (Canis familiaris [4]): 22%
